Measurements taken from ChEMBL document CHEMBL3739417, “Synthesis and biological evaluation of novel 4,5-disubstituted 2H-1,2,3-triazoles as cis-constrained analogues of combretastatin A-4” (2015).

How the values were obtained:
Type in all cases: functional
MDA-MB-231 = experiment: Growth inhibition of human MDA-MB-231 cells after 48 hrs by sulforhodamine B assay; details: MDA-MB-231, 48 h
Summary of the method: (§1)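 NCI-60 panel screen by SRB assay (Rubinstein method). Percentage growth taken from optical density of SRB colour, read before and 48 hrs after exposure to compound or vehicle control. All analogues first screened at 10^-5 M. Analogues giving 60% growth inhibition at that level in at least eight lines then went to a five-concentration dose-response study.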

[1] = Growth inhibition of human OVCAR3 cells after 48 hrs by sulforhodamine B assay; details: OVCAR-3, 48 h
Summary of the method: (§2)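 NCI-60 sulforhodamine B screen. Compounds were first tested at a single dose of 10⁻⁵ M; hits, defined as ≥60% growth inhibition in at least eight lines, went on to a five-concentration dose–response. SRB optical density was read before and 48 h after exposure to compound or vehicle. Percentage growth was calculated from OD.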

CAKI-1 = experiment: Growth inhibition of human CAKI-1 cells after 48 hrs by sulforhodamine B assay; details: CAKI-1, 48 h; summary of the method: as §1
SK-MEL-5 = experiment: Growth inhibition of human SK-MEL-5 cells after 48 hrs by sulforhodamine B assay; details: SK-MEL-5, 48 h; summary of the method: as §1
786-0 = experiment: Growth inhibition of human 786-0 cells after 48 hrs by sulforhodamine B assay; details: 786-0, 48 h; summary of the method: as §1
MDA-MB-468 = experiment: Growth inhibition of human MDA-MB-468 cells after 48 hrs by sulforhodamine B assay; details: MDA-MB-468, 48 h; summary of the method: as §1
[2] = Growth inhibition of human MOLT4 cells after 48 hrs by sulforhodamine B assay; details: MOLT-4, 48 h; summary of the method: as §1
K562 = experiment: Growth inhibition of human K562 cells after 48 hrs by sulforhodamine B assay; details: K562, 48 h; summary of the method: as §1
[3] = Growth inhibition of human HCC2998 cells after 48 hrs by sulforhodamine B assay; details: HCC 2998, 48 h; summary of the method: as §1
[4] = Growth inhibition of human LOXIMVI cells after 48 hrs by sulforhodamine B assay; details: LOX IMVI; summary of the method: as §1
U-251 = experiment: Growth inhibition of human U251 cells after 48 hrs by sulforhodamine B assay; details: U-251, 48 h; summary of the method: as §1
[5] = Growth inhibition of human UO31 cells after 48 hrs by sulforhodamine B assay; details: UO-31, 48 h; summary of the method: as §1
HT-29 = experiment: Growth inhibition of human HT-29 cells after 48 hrs by sulforhodamine B assay; details: HT-29, 48 h; summary of the method: as §1
[6] = Growth inhibition of human SNB75 cells after 48 hrs by sulforhodamine B assay; details: SNB-75, 48 h; summary of the method: as §1
KM12 = experiment: Growth inhibition of human KM12 cells after 48 hrs by sulforhodamine B assay; details: KM12, 48 h; summary of the method: as §1
[7] = Growth inhibition of human HOP92 cells after 48 hrs by sulforhodamine B assay; details: HOP-92, 48 h; summary of the method: as §1
MCF7 = experiment: Growth inhibition of human MCF7 cells after 48 hrs by sulforhodamine B assay; details: MCF7, 48 h; summary of the method: as §1
[8] = Growth inhibition of human DU145 cells after 48 hrs by sulforhodamine B assay; details: DU-145, 48 h; summary of the method: as §1
A498 = experiment: Growth inhibition of human A498 cells after 48 hrs by sulforhodamine B assay; details: A498, 48 h; summary of the method: as §2
NCI-H460 = experiment: Growth inhibition of human NCI-H460 cells after 48 hrs by sulforhodamine B assay; details: NCI-H460, 48 h; summary of the method: as §1
[9] = Growth inhibition of human PC3 cells after 48 hrs by sulforhodamine B assay; details: PC-3, 48 h; summary of the method: as §1
[10] = Growth inhibition of human SW620 cells after 48 hrs by sulforhodamine B assay; details: SW-620, 48 h; summary of the method: as §1
CCRF-CEM = experiment: Growth inhibition of human CCRF-CEM cells after 48 hrs by sulforhodamine B assay; summary of the method: as §1
MDA-MB-435 = experiment: Growth inhibition of human MDA-MB-435 cells after 48 hrs by sulforhodamine B assay; details: MDA-MB-435, 48 h; summary of the method: as §2
[11] = Growth inhibition of human SF268 cells after 48 hrs by sulforhodamine B assay; details: SF-268, 48 h; summary of the method: as §1
[12] = Growth inhibition of human HCT15 cells after 48 hrs by sulforhodamine B assay; details: HCT-15, 48 h; summary of the method: as §1
ACHN = experiment: Growth inhibition of human ACHN cells after 48 hrs by sulforhodamine B assay; summary of the method: as §1
[13] = Growth inhibition of human RPMI8226 cells after 48 hrs by sulforhodamine B assay; details: RPMI-8226, 48 h; summary of the method: as §1
NCI-H23 = experiment: Growth inhibition of human NCI-H23 cells after 48 hrs by sulforhodamine B assay; details: NCI-H23, 48 h; summary of the method: as §1
[14] = Growth inhibition of human NCI-ADR-RES cells after 48 hrs by sulforhodamine B assay; summary of the method: as §1
[15] = Growth inhibition of human HL-60(TB) cells after 48 hrs by sulforhodamine B assay; details: HL-60, 48 h; summary of the method: as §1
[16] = Growth inhibition of human SF295 cells after 48 hrs by sulforhodamine B assay; details: SF-295, 48 h; summary of the method: as §1
A549 = experiment: Growth inhibition of human A549/ATCC cells after 48 hrs by sulforhodamine B assay; details: A549, 48 h; summary of the method: as §1
SK-MEL-2 = experiment: Growth inhibition of human SK-MEL-2 cells after 48 hrs by sulforhodamine B assay; details: SK-MEL-2, 48 h; summary of the method: as §1
[17] = Growth inhibition of human HOP62 cells after 48 hrs by sulforhodamine B assay; details: HOP-62, 48 h; summary of the method: as §1
[18] = Growth inhibition of human SKOV3 cells after 48 hrs by sulforhodamine B assay; details: SK-OV-3, 48 h; summary of the method: as §1
[19] = Growth inhibition of human COLO205 cells after 48 hrs by sulforhodamine B assay; details: COLO 205, 48 h; summary of the method: as §1
[20] = read-out: LD50 (the source's name)

`COc1cc(-c2n[nH]nc2-c2ccc3c(c2)OCO3)cc(OC)c1OC` gave a GI50 (MDA-MB-231) of 530 nM, a CC50 (MDA-MB-231; [20]) greater than 100000 nM and a GI50 [1] of 430 nM. The LC50 (concentration giving 50% net cell kill) ([1]; read-out: LD50) was greater than 100000 nM, the GI50 (CAKI-1) was 320 nM and the CC50 (CAKI-1; [20]) was greater than 100000 nM. For the same compound, the GI50 (SK-MEL-5) was greater than 100000 nM, the CC50 (SK-MEL-5; [20]) was greater than 100000 nM and the GI50 (786-0) was 620 nM. It also gave an LC50 (concentration killing 50% of cells) (786-0; read-out: LD50) greater than 100000 nM, a GI50 (MDA-MB-468) of 230 nM and a CC50 (MDA-MB-468; [20]) greater than 100000 nM. For the same compound, the GI50 [2] was 570 nM, the CC50 [2, 20] was greater than 100000 nM and the GI50 (K562) was 50 nM. For the same compound, the CC50 (K562; [20]) was greater than 100000 nM, the GI50 [3] was greater than 100000 nM and the CC50 [3, 20] was greater than 100000 nM. It also gave a GI50 [4] of 550 nM, a CC50 [4, 20] greater than 100000 nM and a GI50 (U-251) of 300 nM. For the same compound, the CC50 (U-251; [20]) was greater than 100000 nM, the GI50 [5] was 660 nM and the LC50 (concentration killing 50% of cells) ([5]; read-out: LD50) was greater than 100000 nM. The GI50 (HT-29) was 390 nM, the LC50 (concentration killing 50% of cells) (HT-29; read-out: LD50) was greater than 100000 nM and the GI50 [6] was 80 nM. For the same compound, the CC50 [6, 20] was greater than 100000 nM, the GI50 (KM12) was 70 nM and the LC50 (concentration killing 50% of cells) (KM12; read-out: LD50) was greater than 100000 nM. For the same compound, the GI50 [7] was 120 nM, the CC50 [7, 20] was greater than 100000 nM and the GI50 (MCF7) was 80 nM. The CC50 (MCF7; [20]) was greater than 100000 nM, the GI50 [8] was 350 nM and the CC50 [8, 20] was greater than 100000 nM. For the same compound, the GI50 (A498) was 340 nM, the LC50 (50% net cell kill) (A498; read-out: LD50) was greater than 100000 nM and the GI50 (NCI-H460) was 340 nM. It also gave a CC50 (NCI-H460; [20]) greater than 100000 nM, a GI50 [9] of 260 nM and a CC50 [9, 20] greater than 100000 nM. The GI50 [10] was 110 nM, the LD50 (concentration killing 50% of cells) [10] was greater than 100 µM and the GI50 (CCRF-CEM) was 280 nM. For the same compound, the LC50 (concentration killing 50% of cells) (CCRF-CEM; read-out: LD50) was greater than 100000 nM, the GI50 (MDA-MB-435) was 90 nM and the LC50 (concentration killing 50% of cells) (MDA-MB-435; read-out: LD50) was greater than 100000 nM. For the same compound, the GI50 [11] was greater than 100000 nM, the CC50 [11, 20] was greater than 100000 nM and the GI50 [12] was 130 nM. It also gave a CC50 [12, 20] greater than 100000 nM, a GI50 (ACHN) of 710 nM and a CC50 (ACHN; [20]) greater than 100000 nM. It also gave a GI50 [13] of 330 nM, a CC50 [13, 20] greater than 100000 nM and a GI50 (NCI-H23) of 770 nM. It also gave an LC50 (concentration giving 50% cell kill) (NCI-H23; read-out: LD50) greater than 100000 nM, a GI50 [14] of 80 nM and a CC50 [14, 20] greater than 100000 nM. It also gave a GI50 [15] of 200 nM, a CC50 [15, 20] greater than 100000 nM and a GI50 [16] of 100 nM. It also gave a CC50 [16, 20] greater than 100000 nM, a GI50 (A549) of 290 nM and a CC50 (A549; [20]) greater than 100000 nM. It also gave a GI50 (SK-MEL-2) of 20 nM, a CC50 (SK-MEL-2; [20]) greater than 100000 nM and a GI50 [17] of 340 nM. It also gave an LC50 (concentration killing 50% of cells) ([17]; read-out: LD50) greater than 100000 nM, a GI50 [18] of 490 nM and an LC50 (concentration killing 50% of cells) ([18]; read-out: LD50) greater than 100000 nM. The GI50 [19] was 310 nM and the CC50 [19, 20] was greater than 100000 nM.
